In brackets after ≈: the same amount, converted by molar mass.
Tests used:
Format in all cases: functional
NCI-H460 = experiment: Growth inhibition of human NCI-H460 cells after 48 hrs by SRB assay; conditions: NCI-H460, 48 h
Procedure, shortened: (§1)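 Cells in RPMI1640 with 5% fetal bovine serum were seeded in 96-well plates and incubated 24 h before serial dilutions of compound were added. After 48 h, plates were TCA-fixed, stained with sulforhodamine B and read on a microplate reader. Five serial dilutions were tested, with optical density in duplicate per end point. GI50 was calculated from optical density as the concentration halving net protein increase.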

SF-268 = experiment: Growth inhibition of human SF268 cells after 48 hrs by SRB assay; conditions: SF-268, 48 h; procedure, shortened: as §1
BXPC-3 = experiment: Growth inhibition of human BxPC3 cells after 48 hrs by SRB assay; conditions: BXPC-3, 48 h; procedure, shortened: as §1
KM-20L2 = experiment: Growth inhibition of human KM20L2 cells after 48 hrs by SRB assay; conditions: KM-20L2, 48 h; procedure, shortened: as §1
MCF7 = experiment: Growth inhibition of human MCF7 cells after 48 hrs by SRB assay; conditions: MCF7, 48 h; procedure, shortened: as §1
DU-145 = experiment: Growth inhibition of human DU145 cells after 48 hrs by SRB assay; conditions: DU-145, 48 h; procedure, shortened: as §1

GI50 (NCI-H460) | GI50 (BXPC-3) | GI50 (MCF7) | GI50 (DU-145) | Structure (SMILES) | GI50 (SF-268) | GI50 (KM-20L2)
> 10 µg/mL | > 10 µg/mL | > 10 µg/mL | > 10 µg/mL | C=C(CBr)[C@@H]1CC[C@]2(COC(C)=O)CC[C@]3(C)[C@H](CC[C@@H]4[C@@]5(C)CC[C@H](OC(C)=O)C(C)(C)[C@@H]5CC[C@]43C)[C@@H]12 | > 10 µg/mL | > 10 µg/mL
4 µg/mL (≈ 8.74 µM) | 3 µg/mL (≈ 6.55 µM) | 3.1 µg/mL (≈ 6.77 µM) | 2.1 µg/mL (≈ 4.59 µM) | C=C(CN)[C@@H]1CC[C@]2(CO)CC[C@]3(C)[C@H](CC[C@@H]4[C@@]5(C)CC[C@H](O)C(C)(C)[C@@H]5CC[C@]43C)[C@@H]12 | 4.2 µg/mL (≈ 9.18 µM) | 2.9 µg/mL (≈ 6.34 µM)
> 10 µg/mL | > 10 µg/mL | > 10 µg/mL | > 10 µg/mL | C=C(CN=[N+]=[N-])[C@@H]1CC[C@]2(COC(C)=O)CC[C@]3(C)[C@H](CC[C@@H]4[C@@]5(C)CC[C@H](OC(C)=O)C(C)(C)[C@@H]5CC[C@]43C)[C@@H]12 | > 10 µg/mL | > 10 µg/mL
> 10 µg/mL | > 10 µg/mL | > 10 µg/mL | > 10 µg/mL | C=C(CNC(=O)[C@H](C)[C@@H](OC)[C@@H]1CCCN1C(=O)OC(C)(C)C)[C@@H]1CC[C@]2(COC(C)=O)CC[C@]3(C)[C@H](CC[C@@H]4[C@@]5(C)CC[C@H](OC(C)=O)C(C)(C)[C@@H]5CC[C@]43C)[C@@H]12 | 5.9 µg/mL (≈ 7.27 µM) | 7 µg/mL (≈ 8.63 µM)
> 10 µg/mL | > 10 µg/mL | > 10 µg/mL | > 10 µg/mL | C=C(C)[C@@H]1CC[C@]2(COC(C)=O)CC[C@]3(C)[C@H](CC[C@@H]4[C@@]5(C)CC[C@H](NC(=O)[C@H](C)[C@@H](OC)[C@@H]6CCCN6C(=O)OC(C)(C)C)C(C)(C)[C@@H]5CC[C@]43C)[C@@H]12 | > 10 µg/mL | > 10 µg/mL
> 10 µg/mL | > 10 µg/mL | 9 µg/mL (≈ 12.4 µM) | > 10 µg/mL | C=C(CNC(=O)[C@H](C)[C@@H](OC)[C@@H]1CCCN1C(=O)OC(C)(C)C)[C@@H]1CC[C@]2(CO)CC[C@]3(C)[C@H](CC[C@@H]4[C@@]5(C)CC[C@H](O)C(C)(C)[C@@H]5CC[C@]43C)[C@@H]12 | > 10 µg/mL | > 10 µg/mL
7.4 µg/mL (≈ 16.7 µM) | 9.3 µg/mL (≈ 21 µM) | > 10 µg/mL | > 10 µg/mL | C=C(C)[C@@H]1CC[C@]2(CO)CC[C@]3(C)[C@H](CC[C@@H]4[C@@]5(C)CC[C@H](O)C(C)(C)[C@@H]5CC[C@]43C)[C@@H]12 [BETULIN] | > 10 µg/mL | > 10 µg/mL

Second part, the molecule before the results:

Structure (SMILES) | GI50 (NCI-H460) | GI50 (BXPC-3) | GI50 (MCF7) | GI50 (DU-145) | GI50 (SF-268) | GI50 (KM-20L2)
C=C(C)[C@@H]1CC[C@]2(COC(C)=O)CC[C@]3(C)[C@H](CC[C@@H]4[C@@]5(C)CC[C@H](N)C(C)(C)[C@@H]5CC[C@]43C)[C@@H]12 | 0.21 µg/mL (≈ 0.434 µM) | 1.1 µg/mL (≈ 2.27 µM) | 0.2 µg/mL (≈ 0.413 µM) | 0.13 µg/mL (≈ 0.269 µM) | 0.21 µg/mL (≈ 0.434 µM) | 0.35 µg/mL (≈ 0.723 µM)
CC[C@H](C)[C@@H]([C@@H](CC(=O)N1CCC[C@H]1[C@H](OC)[C@@H](C)C(=O)NCCN1C(=O)[C@]23CCC(C)(C)C1[C@@H]2[C@H]1CC[C@@H]2[C@@]4(C)CC[C@H](O)C(C)(C)[C@@H]4CC[C@@]2(C)[C@]1(C)CC3)OC)N(C)C(=O)[C@@H](NC(=O)[C@H](C(C)C)N(C)C)C(C)C | 0.6 µg/mL (≈ 0.556 µM) | 0.31 µg/mL (≈ 0.287 µM) | 0.21 µg/mL (≈ 0.195 µM) | 0.06 µg/mL (≈ 0.0556 µM) | 0.09 µg/mL (≈ 0.0834 µM) | 0.22 µg/mL (≈ 0.204 µM)
C=C(C)[C@@H]1CC[C@]2(CO)CC[C@]3(C)[C@H](CC[C@@H]4[C@@]5(C)CC[C@H](NC(=O)[C@H](C)[C@@H](OC)[C@@H]6CCCN6C(=O)C[C@@H](OC)[C@H]([C@@H](C)CC)N(C)C(=O)[C@@H](NC(=O)[C@H](C(C)C)N(C)C)C(C)C)C(C)(C)[C@@H]5CC[C@]43C)[C@@H]12 | 2.1 µg/mL (≈ 2.05 µM) | 2 µg/mL (≈ 1.96 µM) | 0.7 µg/mL (≈ 0.685 µM) | 0.4 µg/mL (≈ 0.391 µM) | 0.4 µg/mL (≈ 0.391 µM) | 0.85 µg/mL (≈ 0.831 µM)
C=C(C)[C@@H]1CC[C@]2(C=O)CC[C@]3(C)[C@H](CC[C@@H]4[C@@]5(C)CC[C@H](OC(C)=O)C(C)(C)[C@@H]5CC[C@]43C)[C@@H]12 | > 10 µg/mL | > 10 µg/mL | > 10 µg/mL | > 10 µg/mL | > 10 µg/mL | > 10 µg/mL
C=C(C)[C@@H]1CC[C@]2(CNC(=O)[C@H](C)[C@@H](OC)[C@@H]3CCCN3C(=O)C[C@@H](OC)[C@H]([C@@H](C)CC)N(C)C(=O)[C@@H](NC(=O)[C@H](C(C)C)N(C)C)C(C)C)CC[C@]3(C)[C@H](CC[C@@H]4[C@@]5(C)CC[C@H](O)C(C)(C)[C@@H]5CC[C@]43C)[C@@H]12 | > 1 µg/mL | 0.6 µg/mL (≈ 0.587 µM) | 0.4 µg/mL (≈ 0.391 µM) | 0.4 µg/mL (≈ 0.391 µM) | 0.3 µg/mL (≈ 0.293 µM) | 0.31 µg/mL (≈ 0.303 µM)
C=C(CNC(=O)[C@H](C)[C@@H](OC)[C@@H]1CCCN1C(=O)C[C@@H](OC)[C@H]([C@@H](C)CC)N(C)C(=O)[C@@H](NC(=O)[C@H](C(C)C)N(C)C)C(C)C)[C@@H]1CC[C@]2(CO)CC[C@]3(C)[C@H](CC[C@@H]4[C@@]5(C)CC[C@H](O)C(C)(C)[C@@H]5CC[C@]43C)[C@@H]12 | 0.5 µg/mL (≈ 0.481 µM) | 0.4 µg/mL (≈ 0.385 µM) | 0.08 µg/mL (≈ 0.077 µM) | 0.04 µg/mL (≈ 0.0385 µM) | 0.04 µg/mL (≈ 0.0385 µM) | 0.09 µg/mL (≈ 0.0867 µM)
C=C(C)[C@@H]1CC[C@]2(CN)CC[C@]3(C)[C@H](CC[C@@H]4[C@@]5(C)CC[C@H](OC(C)=O)C(C)(C)[C@@H]5CC[C@]43C)[C@@H]12 | 1.9 µg/mL (≈ 3.93 µM) | 1.9 µg/mL (≈ 3.93 µM) | 1.8 µg/mL (≈ 3.72 µM) | 1.8 µg/mL (≈ 3.72 µM) | 1.8 µg/mL (≈ 3.72 µM) | 1.9 µg/mL (≈ 3.93 µM)
C=C(C)[C@@H]1CC[C@]2(COC(C)=O)CC[C@]3(C)[C@H](CC[C@@H]4[C@@]5(C)CC[C@@H](N)C(C)(C)[C@@H]5CC[C@]43C)[C@@H]12 | 6 µg/mL (≈ 12.4 µM) | > 10 µg/mL | 2.1 µg/mL (≈ 4.34 µM) | 1.3 µg/mL (≈ 2.69 µM) | 1.2 µg/mL (≈ 2.48 µM) | 3 µg/mL (≈ 6.2 µM)
C=C(C)[C@@H]1CC[C@]2(COC(C)=O)CC[C@]3(C)[C@H](CC[C@@H]4[C@@]5(C)CC[C@H](NC(=O)[C@H](C)[C@@H](OC)[C@@H]6CCCN6C(=O)C[C@@H](OC)[C@H]([C@@H](C)CC)N(C)C(=O)[C@@H](NC(=O)[C@H](C(C)C)N(C)C)C(C)C)C(C)(C)[C@@H]5CC[C@]43C)[C@@H]12 | > 10 µg/mL | 10 µg/mL (≈ 9.39 µM) | 4.1 µg/mL (≈ 3.85 µM) | 2.5 µg/mL (≈ 2.35 µM) | 3.8 µg/mL (≈ 3.57 µM) | 7 µg/mL (≈ 6.58 µM)
C=C(C)[C@@H]1CC[C@]2(/C=N/O)CC[C@]3(C)[C@H](CC[C@@H]4[C@@]5(C)CC[C@H](OC(C)=O)C(C)(C)[C@@H]5CC[C@]43C)[C@@H]12 | 4.1 µg/mL (≈ 8.24 µM) | 15.5 µg/mL (≈ 31.1 µM) | 4.5 µg/mL (≈ 9.04 µM) | > 10 µg/mL | 13.2 µg/mL (≈ 26.5 µM) | 5.1 µg/mL (≈ 10.2 µM)
CC[C@H](C)[C@@H]([C@@H](CC(=O)N1CCC[C@H]1[C@H](OC)[C@@H](C)C(=O)NCCN1C(=O)[C@]23CCC(C)(C)C1[C@@H]2[C@H]1CC[C@@H]2[C@@]4(C)CC[C@H](OC(C)=O)C(C)(C)[C@@H]4CC[C@@]2(C)[C@]1(C)CC3)OC)N(C)C(=O)[C@@H](NC(=O)[C@H](C(C)C)N(C)C)C(C)C | 5.1 µg/mL (≈ 4.55 µM) | 3.8 µg/mL (≈ 3.39 µM) | 3.6 µg/mL (≈ 3.21 µM) | 0.39 µg/mL (≈ 0.348 µM) | 1.3 µg/mL (≈ 1.16 µM) | 3.1 µg/mL (≈ 2.76 µM)
C=C(C)[C@@H]1CC[C@]2(CNC(=O)[C@H](C)[C@@H](OC)[C@@H]3CCCN3C(=O)OC(C)(C)C)CC[C@]3(C)[C@H](CC[C@@H]4[C@@]5(C)CC[C@H](OC(C)=O)C(C)(C)[C@@H]5CC[C@]43C)[C@@H]12 | > 10 µg/mL | > 10 µg/mL | > 10 µg/mL | > 10 µg/mL | > 10 µg/mL | > 10 µg/mL
C=C(C)[C@@H]1CC[C@]2(CNC(=O)[C@H](C)[C@@H](OC)[C@@H]3CCCN3C(=O)C[C@@H](OC)[C@H]([C@@H](C)CC)N(C)C(=O)[C@@H](NC(=O)[C@H](C(C)C)N(C)C)C(C)C)CC[C@]3(C)[C@H](CC[C@@H]4[C@@]5(C)CC[C@H](OC(C)=O)C(C)(C)[C@@H]5CC[C@]43C)[C@@H]12 | 4.2 µg/mL (≈ 3.95 µM) | 4.1 µg/mL (≈ 3.85 µM) | 3.6 µg/mL (≈ 3.38 µM) | 3.7 µg/mL (≈ 3.48 µM) | 2.6 µg/mL (≈ 2.44 µM) | 2.4 µg/mL (≈ 2.25 µM)
C=C(CNC(=O)[C@H](C)[C@@H](OC)[C@@H]1CCCN1C(=O)C[C@@H](OC)[C@H]([C@@H](C)CC)N(C)C(=O)[C@@H](NC(=O)[C@H](C(C)C)N(C)C)C(C)C)[C@@H]1CC[C@]2(COC(C)=O)CC[C@]3(C)[C@H](CC[C@@H]4[C@@]5(C)CC[C@H](OC(C)=O)C(C)(C)[C@@H]5CC[C@]43C)[C@@H]12 | > 10 µg/mL | 8 µg/mL (≈ 7.13 µM) | 6.3 µg/mL (≈ 5.61 µM) | 3 µg/mL (≈ 2.67 µM) | 4 µg/mL (≈ 3.56 µM) | 4 µg/mL (≈ 3.56 µM)
C=C(C)[C@@H]1CC[C@]2(COC(C)=O)CC[C@]3(C)[C@H](CC[C@@H]4[C@@]5(C)CC/C(=N/O)C(C)(C)[C@@H]5CC[C@]43C)[C@@H]12 | > 10 µg/mL | 10.4 µg/mL (≈ 20.9 µM) | 5.9 µg/mL (≈ 11.9 µM) | > 10 µg/mL | > 10 µg/mL | 14.1 µg/mL (≈ 28.3 µM)

From ChEMBL document CHEMBL4138262, “Antineoplastic Agents. 606. The Betulastatins” (2018)
